Results published in ChEMBL document CHEMBL2203215, “Discovery of 6-[4-(6-nitroxyhexanoyl)piperazin-1-yl)]-9H-purine, as pharmacological post-conditioning agent” (Bioorg Med Chem, 2012).
Active and inactive are the calls of the source. The calls are words filed in the database; no cut-off is given here.

Columns and labels:
Oryctolagus cuniculus [1] = experiment: Toxicity in New Zealand White rabbit ischemia/reperfusion model assessed as blood pressure at total dose of 3.8 umol/kg administered bolus at 20th mins of ischemia and 1st min of reperfusion measured at 180 mins reperfusion is period of reperfusion; type: organism-based; settings: in vivo, iv, 3 h
Oryctolagus cuniculus [2] = experiment: Cardioprotective activity in New Zealand White rabbit ischemia/reperfusion model assessed as reduction of infarct size at total dose of 3.8 umol/kg administered bolus at 20th mins and 1st min of reperfusion; type: functional; parameters: scale not given: the % may be the effect or the level left
In short: (§1)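 Male rabbits (n = 6–8/group), anesthetized with thiopentone 30 mg/kg via ear vein, intubated and ventilated. Subjected to 30 min regional myocardial ischemia and 3 h reperfusion. Given as two boluses of 1.9 µmol/kg (3.8 µmol/kg total). Heart slices stained with 1% TTC (phosphate buffer pH 7.4, 20 min, 37 °C), then fixed in formaldehyde. Risk zone delineated under UV at 366 nm; infarct expressed relative to risk area.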

Oryctolagus cuniculus [3] = experiment: Toxicity in New Zealand White rabbit ischemia/reperfusion model assessed as heart rate at total dose of 3.8 umol/kg administered bolus at 40th mins and 1st min before sustained ischemia measured at 20 mins ischemia period of initial ischemic insult; type: organism-based; settings: in vivo, iv
Oryctolagus cuniculus [4] = experiment: Toxicity in New Zealand White rabbit ischemia/reperfusion model assessed as heart rate at total dose of 3.8 umol/kg administered bolus at 20th mins of ischemia and 1st min of reperfusion measured at 180 mins reperfusion is period of reperfusion; type: organism-based; settings: in vivo, iv, 3 h
Oryctolagus cuniculus [5] = experiment: Toxicity in New Zealand White rabbit ischemia/reperfusion model assessed as blood pressure at total dose of 3.8 umol/kg administered bolus at 40th mins and 1st min before sustained ischemia measured at 20 mins ischemia period of initial ischemic insult; type: organism-based; settings: in vivo, iv
Oryctolagus cuniculus [6] = experiment: Cardioprotective activity in New Zealand White rabbit ischemia/reperfusion model assessed as reduction of infarct size at total dose of 3.8 umol/kg administered bolus at 40th mins and 1st min before sustained ischemia; type: functional; parameters: scale not given: the % may be the effect or the level left; in short: as §1
Oryctolagus cuniculus [7] = experiment: Cardioprotective activity in New Zealand White rabbit ischemia/reperfusion model assessed as reduction of infarct to risk area ratio at total dose of 3.8 umol/kg administered bolus; type: functional; parameters: scale not given: the % may be the effect or the level left; in short: as §1
Oryctolagus cuniculus [8] = experiment: Toxicity in New Zealand White rabbit ischemia/reperfusion model assessed as mortality at total dose of 3.8 umol/kg administered bolus measured at 10th and 15th mins of reperfusion; type: organism-based; settings: in vivo
In short: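 Male rabbits, randomized (n = 6–8 per group), anesthetized with sodium thiopentone 30 mg/kg into an ear vein, intubated and mechanically ventilated. Regional myocardial ischemia for 30 min, then 3 h reperfusion. Compound given as bolus at the 20th min of ischemia and the 1st min of reperfusion, total dose 3.8 µmol/kg. Animal survival was followed through reperfusion.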

Oryctolagus cuniculus [9] = experiment: Cardioprotective activity in New Zealand White rabbit ischemia/reperfusion model assessed as increase of phosphorylated Akt level at total dose of 3.8 umol/kg administered bolus at 40th mins and 1st min before sustained ischemia by Western blot analysis; type: functional, organism-based
Oryctolagus cuniculus [10] = experiment: Cardioprotective activity in New Zealand White rabbit ischemia/reperfusion model assessed as increase of eNOS phosphorylated level at total dose of 3.8 umol/kg administered bolus at 40th mins and 1st min before sustained ischemia by Western blot analysis; type: functional, organism-based

O=C(CCCCC1CCSS1)N1CCN(c2ncnc3[nH]cnc23)CC1 (stereo not given)
Activity (Oryctolagus cuniculus [1]): 101 mmHg
Activity (Oryctolagus cuniculus [2]): 28.6%
Activity (Oryctolagus cuniculus [3]): 279 bpm
Activity (Oryctolagus cuniculus [4]): 271 bpm
Activity (Oryctolagus cuniculus [5]): 106 mmHg

O=C(CCCCCO[N+](=O)[O-])N1CCN(c2ncnc3[nH]cnc23)CC1
Activity (Oryctolagus cuniculus [1]): 112 mmHg
Activity (Oryctolagus cuniculus [2]): 13.4%
Activity (Oryctolagus cuniculus [3]): 278 bpm
Activity (Oryctolagus cuniculus [6]): 24.9%
Activity (Oryctolagus cuniculus [4]): 269 bpm
Activity (Oryctolagus cuniculus [5]): 117 mmHg
Activity (Oryctolagus cuniculus [7]): 12.3%

O=C(Cn1cnc2c(N3CCCCC3)ncnc21)NCCO[N+](=O)[O-]
Activity (Oryctolagus cuniculus [1]): 102 mmHg
Activity (Oryctolagus cuniculus [8]): Toxic
Activity (Oryctolagus cuniculus [3]): 280 bpm
Activity (Oryctolagus cuniculus [6]): 28.4%
Activity (Oryctolagus cuniculus [4]): 276 bpm
Activity (Oryctolagus cuniculus [5]): 115 mmHg

O=C(CNc1ncnc2[nH]cnc12)NCCO[N+](=O)[O-]
Activity (Oryctolagus cuniculus [1]): 104 mmHg
Activity (Oryctolagus cuniculus [8]): Toxic
Activity (Oryctolagus cuniculus [3]): 282 bpm
Activity (Oryctolagus cuniculus [6]): 34.8%
Activity (Oryctolagus cuniculus [4]): 273 bpm
Activity (Oryctolagus cuniculus [5]): 110 mmHg

O=C(NCCO[N+](=O)[O-])c1nc2c(N3CCCCC3)ncnc2[nH]1
Activity (Oryctolagus cuniculus [1]): 103 mmHg
Activity (Oryctolagus cuniculus [8]): Toxic
Activity (Oryctolagus cuniculus [3]): 274 bpm
Activity (Oryctolagus cuniculus [6]): 34.4%
Activity (Oryctolagus cuniculus [4]): 269 bpm
Activity (Oryctolagus cuniculus [5]): 112 mmHg

O=C(CO[N+](=O)[O-])N1CCN(c2ncnc3[nH]cnc23)CC1
Activity (Oryctolagus cuniculus [1]): 109 mmHg
Activity (Oryctolagus cuniculus [2]): 26.2%
Activity (Oryctolagus cuniculus [3]): 278 bpm
Activity (Oryctolagus cuniculus [6]): 37.3%
Activity (Oryctolagus cuniculus [4]): 274 bpm
Activity (Oryctolagus cuniculus [5]): 114 mmHg

O=[N+]([O-])OCCCCCCn1cnc2c(N3CCCCC3)ncnc21
Activity (Oryctolagus cuniculus [1]): 104 mmHg
Activity (Oryctolagus cuniculus [9]): Active
Activity (Oryctolagus cuniculus [2]): 36.8%
Activity (Oryctolagus cuniculus [3]): 276 bpm
Activity (Oryctolagus cuniculus [6]): 19.8%
Activity (Oryctolagus cuniculus [4]): 270 bpm
Activity (Oryctolagus cuniculus [5]): 112 mmHg
Activity (Oryctolagus cuniculus [10]): Active

Nc1ncnc2c1ncn2[C@@H]1O[C@H](CO[N+](=O)[O-])[C@@H](O)[C@H]1O
Activity (Oryctolagus cuniculus [1]): 98 mmHg
Activity (Oryctolagus cuniculus [2]): 40.2%
Activity (Oryctolagus cuniculus [3]): 284 bpm
Activity (Oryctolagus cuniculus [4]): 275 bpm
Activity (Oryctolagus cuniculus [5]): 102 mmHg

O=[N+]([O-])OC[C@H]1O[C@@H](n2cnc3c(N4CCCCC4)ncnc32)[C@H](O)[C@@H]1O
Activity (Oryctolagus cuniculus [1]): 110 mmHg
Activity (Oryctolagus cuniculus [2]): 22.7%
Activity (Oryctolagus cuniculus [3]): 279 bpm
Activity (Oryctolagus cuniculus [6]): 17.9%
Activity (Oryctolagus cuniculus [4]): 271 bpm
Activity (Oryctolagus cuniculus [5]): 113 mmHg
